Measurements reported in ChEMBL document CHEMBL3769340, “Drug design, synthesis, in vitro and in silico evaluation of selective monoaminoxidase B inhibitors based on 3-acetyl-2-dichlorophenyl-5-aryl-2,3-dihydro-1,3,4-oxadiazole chemical scaffold” (Eur J Med Chem, 2016).

Key:
[1] = molecular target: T1, Amine oxidase [flavin-containing] B (Homo sapiens, UniProt P27338); experiment: Inhibition of human recombinant MAO-B expressed in baculovirus infected BTI cells using p-tyramine as substrate after 15 mins by Amplex Red-based fluorescence assay; type: cell-based
T1 sequence (P27338 whole entry): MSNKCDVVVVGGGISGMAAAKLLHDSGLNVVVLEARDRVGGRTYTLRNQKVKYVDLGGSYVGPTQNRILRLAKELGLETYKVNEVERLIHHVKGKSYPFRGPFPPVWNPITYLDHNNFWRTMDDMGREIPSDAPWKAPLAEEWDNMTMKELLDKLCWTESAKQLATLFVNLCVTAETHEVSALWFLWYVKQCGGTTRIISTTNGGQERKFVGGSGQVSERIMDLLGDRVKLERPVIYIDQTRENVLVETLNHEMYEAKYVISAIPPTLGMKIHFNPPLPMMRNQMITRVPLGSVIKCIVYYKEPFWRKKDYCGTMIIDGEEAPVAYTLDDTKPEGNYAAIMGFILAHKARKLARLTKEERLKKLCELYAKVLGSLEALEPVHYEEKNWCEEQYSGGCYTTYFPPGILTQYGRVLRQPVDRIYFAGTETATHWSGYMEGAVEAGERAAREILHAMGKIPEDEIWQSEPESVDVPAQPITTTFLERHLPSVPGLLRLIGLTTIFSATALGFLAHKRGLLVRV

[2] = molecular target: T2, Amine oxidase [flavin-containing] A (Homo sapiens, UniProt P21397); experiment: Inhibition of human recombinant MAO-A expressed in baculovirus infected BTI cells using p-tyramine as substrate at 100000 nM after 15 mins by Amplex Red-based fluorescence assay; details: 0.25 h, 100 µM
T2 sequence (P21397 whole entry): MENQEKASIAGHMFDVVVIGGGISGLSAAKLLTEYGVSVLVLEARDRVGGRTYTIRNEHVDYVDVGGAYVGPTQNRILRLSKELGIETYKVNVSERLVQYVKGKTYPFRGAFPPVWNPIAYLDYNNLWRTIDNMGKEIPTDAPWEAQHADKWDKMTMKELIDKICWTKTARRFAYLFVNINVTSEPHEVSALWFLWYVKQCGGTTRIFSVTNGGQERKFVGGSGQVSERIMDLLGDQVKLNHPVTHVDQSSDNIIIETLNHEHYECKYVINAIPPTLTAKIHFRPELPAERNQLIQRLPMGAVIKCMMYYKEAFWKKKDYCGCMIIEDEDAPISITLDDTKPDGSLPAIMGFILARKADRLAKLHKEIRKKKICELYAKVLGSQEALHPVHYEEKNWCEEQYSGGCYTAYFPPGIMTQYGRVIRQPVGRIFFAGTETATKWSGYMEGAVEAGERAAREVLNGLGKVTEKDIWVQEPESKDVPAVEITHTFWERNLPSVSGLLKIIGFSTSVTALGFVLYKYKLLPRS
Summary of the method: (§1)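 Recombinant hMAO-A or hMAO-B, set to oxidize 165 pmol p-tyramine/min in controls, preincubated with compound for 15 min at 37 °C in the dark. Reaction started with Amplex Red, horseradish peroxidase (1 U/mL) and p-tyramine. Resorufin fluorescence read at 37 °C (ex 545, em 590 nm), with an enzyme-free buffer blank subtracted. Single highest concentration tested: 100000 nM, or 1×10⁶ nM.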

[3] = molecular target: T1, Amine oxidase [flavin-containing] B; experiment: Inhibition of human recombinant MAO-B expressed in baculovirus infected BTI cells using p-tyramine as substrate at 100000 nM after 15 mins by Amplex Red-based fluorescence assay; details: 0.25 h; for inhibition (INH): bti, 100 µM; summary of the method: as §1
[4] = molecular target: T1, Amine oxidase [flavin-containing] B; experiment: Inhibition of human recombinant MAO-B expressed in baculovirus infected BTI cells using p-tyramine as substrate at 1x10'6 nM after 15 mins by Amplex Red-based fluorescence assay; details: 0.25 h; summary of the method: as §1

| Structure (SMILES) | IC50 [1] | inhibition (INH) [2] | further results |
| --- | --- | --- | --- |
| CC(=O)N1N=C(c2ccc(Br)cc2)OC1c1ccc(Cl)c(Cl)c1 (stereo not given) | 67.7 nM | Not Active | – |
| CC(=O)N1N=C(c2ccncc2)OC1c1ccc(Cl)c(Cl)c1 (stereo not given) | 69400 nM | Not Active | – |
| CC(=O)N1N=C(c2ccccc2)OC1c1ccc(Cl)c(Cl)c1 (stereo not given) | – | Not Active | inhibition at 100 µM ([3]; BTI): 40% |
| CC(=O)N1N=C(c2ccccc2C)OC1c1ccc(Cl)c(Cl)c1 (stereo not given) | 2460 nM | Not Active | – |
| COc1ccc(C2=NN(C(C)=O)C(c3ccc(Cl)c(Cl)c3)O2)cc1 (stereo not given) | 218 nM | Not Active | – |
| CC(=O)N1N=C(c2ccc(N(C)C)cc2)OC1c1ccc(Cl)c(Cl)c1 (stereo not given) | – | Not Active | inhibition (INH) [3]: Not Active |
| CC(=O)N1N=C(c2ccc(Cl)cc2)O[C@H]1c1ccc(Cl)c(Cl)c1 | – | – | inhibition (INH) [3]: Not Active |
| CC(=O)N1N=C(c2ccc(C#N)cc2)OC1c1ccc(Cl)c(Cl)c1 (stereo not given) | – | Not Active | inhibition (INH) [3]: Not Active |
| O=C(NCCN1CCOCC1)c1ccc(Cl)cc1 [MOCLOBEMIDE] | – | – | inhibition (INH) [4]: Not Active |

Further lines, with some results ahead:

| IC50 [1] | inhibition (INH) [2] | Structure (SMILES) | further results |
| --- | --- | --- | --- |
| 523 nM | – | CC(=O)N1N=C(c2ccc([N+](=O)[O-])cc2)O[C@H]1c1ccc(Cl)c(Cl)c1 | – |
| 7.61 nM | – | CC(=O)N1N=C(c2ccc([N+](=O)[O-])cc2)O[C@@H]1c1ccc(Cl)c(Cl)c1 | – |
| 19.3 nM | Not Active | CC(=O)N1N=C(c2ccc(C)cc2)OC1c1ccc(Cl)c(Cl)c1 (stereo not given) | – |
| 204 nM | – | CC(=O)N1N=C(c2ccc(Cl)cc2)O[C@@H]1c1ccc(Cl)c(Cl)c1 | – |
| 627 nM | Not Active | CC(=O)N1N=C(c2ccc(Cl)cc2)OC1c1ccc(Cl)c(Cl)c1 (racemic) | – |
| 9.46 nM | Not Active | CC(=O)N1N=C(c2ccc([N+](=O)[O-])cc2)OC1c1ccc(Cl)c(Cl)c1 (racemic) | – |
